Data as given in ChEMBL document CHEMBL1146459, “Production of biologically active taxoids by a callus culture of Taxus cuspidata” (2004).

How the values were obtained:
[1] = system: DMS-114; assay: Growth inhibition of human DMS114 cells after 48 hrs by SRB assay; format: functional; details: DMS-114, 48 h
[2] = Reversal of multidrug resistance in human 2780AD cells assessed as [3H]vincristine accumulation at 10 ug/mL after 2 hrs relative to control; format: functional, A2780 ADR
Outline: (§1)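 Multidrug-resistant human ovarian cancer 2780AD cells were exposed to taxoids at 0.1, 1 or 10 µg/mL. Radiolabelled vincristine accumulated in the cells was measured as dpm/well, using means of triplicate determinations. Results are expressed as % of vincristine accumulated relative to the control experiment. They were also scored on a seven-level index according to the range of relative accumulation.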

[3] = Reversal of multidrug resistance in human 2780AD cells assessed as [3H]vincristine accumulation at 1 ug/mL after 2 hrs relative to control; format: functional, A2780 ADR; outline: as §1
[4] = system: SF-268; assay: Growth inhibition of human SF268 cells after 48 hrs by SRB assay; format: functional; details: SF-268, 48 h
[5] = system: NCI-H23; assay: Growth inhibition of human NCI-H23 cells after 48 hrs by SRB assay; format: functional; details: NCI-H23, 48 h
[6] = system: OVCAR-5; assay: Growth inhibition of human OVCAR5 cells after 48 hrs by SRB assay; format: functional; details: OVCAR-5, 48 h
[7] = system: OVCAR-4; assay: Growth inhibition of human OVCAR4 cells after 48 hrs by SRB assay; format: functional; details: OVCAR-4, 48 h
[8] = system: HCC 2998; assay: Growth inhibition of human HCC2998 cells after 48 hrs by SRB assay; format: functional; details: HCC 2998, 48 h
[9] = system: LOX IMVI; assay: Growth inhibition of human LOXIMVI cells after 48 hrs by SRB assay; format: functional
[10] = system: MDA-MB-231; assay: Growth inhibition of human MDA-MB-231 cells after 48 hrs by SRB assay; format: functional; details: MDA-MB-231, 48 h
[11] = system: HT-29; assay: Growth inhibition of human HT-29 cells after 48 hrs by SRB assay; format: functional; details: HT-29, 48 h
[12] = Reversal of multidrug resistance in human 2780AD cells assessed as [3H]vincristine accumulation at 0.1 ug/mL after 2 hrs relative to verapamil; format: functional, A2780 ADR
[13] = system: St-4; assay: Growth inhibition of human St-4 cells after 48 hrs by SRB assay; format: functional; details: St-4, 48 h
[14] = Growth inhibition of human HBC4 cells after 48 hrs by SRB assay; format: functional; details: HBC4, 48 h
[15] = system: MKN-74; assay: Growth inhibition of human MKN74 cells after 48 hrs by SRB assay; format: functional; details: MKN-74, 48 h
[16] = system: DU-145; assay: Growth inhibition of human DU145 cells after 48 hrs by SRB assay; format: functional; details: DU-145, 48 h
[17] = Reversal of multidrug resistance in human 2780AD cells assessed as [3H]vincristine accumulation at 0.1 ug/mL after 2 hrs relative to control; format: functional, A2780 ADR; outline: as §1
[18] = system: KM12; assay: Growth inhibition of human KM12 cells after 48 hrs by SRB assay; format: functional; details: KM12, 48 h
[19] = system: MCF7; assay: Growth inhibition of human MCF7 cells after 48 hrs by SRB assay; format: functional; details: MCF7, 48 h
[20] = system: ACHN; assay: Growth inhibition of human ACHN cells after 48 hrs by SRB assay; format: functional
[21] = system: PC-3; assay: Growth inhibition of human PC3 cells after 48 hrs by SRB assay; format: functional; details: PC-3, 48 h
[22] = Growth inhibition of human RXF631L cells after 48 hrs by SRB assay; format: functional; details: RXF 631, 48 h
[23] = read-out: LC50 (the source's name)
[24] = read-out: pLC50 (the source's name) (converted)

C=C1[C@@H](OC(C)=O)CC[C@@]2(C)C[C@H](OC(C)=O)C3=C(C)C[C@H](OC(=O)C(C)CC)[C@@H]([C@@H](OC(C)=O)[C@H]12)C3(C)C (some centres undefined)
GI50 ([1]; read-out: GI50): 10 µM | CC50 [1, 23]: > 100 µM | TGI ([1]; read-out: TGI): 57 µM | GI50 ([1]; read-out: pGI50 (converted)): 10 µM | CC50 [1, 24]: 100 µM | TGI ([1]; read-out: pTGI (converted)): 57.5 µM | Activity [2]: 701% | Activity [3]: 256% | GI50 ([4]; read-out: GI50): 74 µM | CC50 [4, 23]: > 100 µM | TGI ([4]; read-out: TGI): > 100 µM | GI50 ([4]; read-out: pGI50 (converted)): 74.1 µM | CC50 [4, 24]: 100 µM | TGI ([4]; read-out: pTGI (converted)): 100 µM | GI50 ([5]; read-out: GI50): 23 µM | CC50 [5, 23]: > 100 µM | TGI ([5]; read-out: TGI): 69 µM | GI50 ([5]; read-out: pGI50 (converted)): 22.9 µM | CC50 [5, 24]: 100 µM | TGI ([5]; read-out: pTGI (converted)): 69.2 µM | GI50 ([6]; read-out: GI50): 48 µM | CC50 [6, 23]: > 100 µM | TGI ([6]; read-out: TGI): > 100 µM | GI50 ([6]; read-out: pGI50 (converted)): 47.9 µM | TGI ([6]; read-out: pTGI (converted)): 100 µM | GI50 ([7]; read-out: GI50): 21 µM | CC50 [7, 23]: > 100 µM | TGI ([7]; read-out: TGI): > 100 µM | GI50 ([7]; read-out: pGI50 (converted)): 21.4 µM | CC50 [7, 24]: 100 µM | TGI ([7]; read-out: pTGI (converted)): 100 µM | GI50 ([8]; read-out: GI50): 27 µM | CC50 [8, 23]: > 100 µM | TGI ([8]; read-out: TGI): > 100 µM | GI50 ([8]; read-out: pGI50 (converted)): 27.5 µM | CC50 [8, 24]: 100 µM | TGI ([8]; read-out: pTGI (converted)): 100 µM | GI50 ([9]; read-out: GI50): 35 µM | CC50 [9, 23]: > 100 µM | TGI ([9]; read-out: TGI): > 100 µM | GI50 ([9]; read-out: pGI50 (converted)): 34.7 µM | CC50 [9, 24]: 100 µM | TGI ([9]; read-out: pTGI (converted)): 100 µM | GI50 ([10]; read-out: GI50): 18 µM | CC50 [10, 23]: > 100 µM | TGI ([10]; read-out: TGI): > 100 µM | GI50 ([10]; read-out: pGI50 (converted)): 18.2 µM | TGI ([10]; read-out: pTGI (converted)): 100 µM | GI50 ([11]; read-out: GI50): 28 µM | CC50 [11, 23]: > 100 µM | TGI ([11]; read-out: TGI): > 100 µM | GI50 ([11]; read-out: pGI50 (converted)): 27.5 µM | CC50 ([11]; read-out: pLC50 (converted)): > 100 µM | TGI ([11]; read-out: pTGI (converted)): 100 µM | Activity [12]: 95% | GI50 ([13]; read-out: GI50): 33 µM | CC50 [13, 23]: > 100 µM | TGI ([13]; read-out: TGI): > 100 µM | GI50 ([13]; read-out: pGI50 (converted)): 33.1 µM | CC50 [13, 24]: 100 µM | TGI ([13]; read-out: pTGI (converted)): 100 µM | GI50 ([14]; read-out: GI50): 72 µM | CC50 [14, 23]: > 100 µM | TGI ([14]; read-out: TGI): > 100 µM | GI50 ([14]; read-out: pGI50 (converted)): 72.4 µM | CC50 [14, 24]: 100 µM | TGI ([14]; read-out: pTGI (converted)): 100 µM | GI50 ([15]; read-out: GI50): 30 µM | CC50 [15, 23]: > 100 µM | TGI ([15]; read-out: TGI): > 100 µM | GI50 ([15]; read-out: pGI50 (converted)): 30.2 µM | CC50 [15, 24]: 100 µM | TGI ([15]; read-out: pTGI (converted)): 100 µM | GI50 ([16]; read-out: GI50): 33 µM | CC50 [16, 23]: > 100 µM | TGI ([16]; read-out: TGI): > 100 µM | GI50 ([16]; read-out: pGI50 (converted)): 32.4 µM | CC50 [16, 24]: 100 µM | TGI ([16]; read-out: pTGI (converted)): 100 µM | Activity [17]: 111% | GI50 ([18]; read-out: GI50): 42 µM | CC50 [18, 23]: > 100 µM | TGI ([18]; read-out: TGI): > 100 µM | GI50 ([18]; read-out: pGI50 (converted)): 41.7 µM | CC50 ([18]; read-out: pLC50 (converted)): > 100 µM | TGI ([18]; read-out: pTGI (converted)): 100 µM | GI50 ([19]; read-out: GI50): 24 µM | CC50 [19, 23]: > 100 µM | TGI ([19]; read-out: TGI): 93 µM | GI50 ([19]; read-out: pGI50 (converted)): 24 µM | CC50 ([19]; read-out: pLC50 (converted)): > 100 µM | TGI ([19]; read-out: pTGI (converted)): 93.3 µM | GI50 ([20]; read-out: GI50): 28 µM | CC50 [20, 23]: > 100 µM | TGI ([20]; read-out: TGI): > 100 µM | GI50 ([20]; read-out: pGI50 (converted)): 28.2 µM | CC50 [20, 24]: 100 µM | TGI ([20]; read-out: pTGI (converted)): 100 µM | GI50 ([21]; read-out: GI50): 20 µM | CC50 [21, 23]: > 100 µM | TGI ([21]; read-out: TGI): > 100 µM | GI50 ([21]; read-out: pGI50 (converted)): 20 µM | TGI ([21]; read-out: pTGI (converted)): 100 µM | GI50 ([22]; read-out: GI50): 25 µM | CC50 [22, 23]: > 100 µM | TGI ([22]; read-out: TGI): > 100 µM | GI50 ([22]; read-out: pGI50 (converted)): 24.5 µM | CC50 [22, 24]: 100 µM | TGI ([22]; read-out: pTGI (converted)): 100 µM
